Measurements from ChEMBL document CHEMBL1800062, “Structure-activity relationships of carboline and carbazole derivatives as a novel class of ATP-competitive kinesin spindle protein inhibitors” (J Med Chem, 2011).
The source made the active and inactive calls. The calls are words filed in the database; no cut-off is given here.

Legend:
[1] = biological target: T1, Kinesin-like protein KIF23 (Homo sapiens) (UniProt Q02241); test: Inhibition of MKLP-1 ATPase activity at 20 uM
T1 sequence (whole entry): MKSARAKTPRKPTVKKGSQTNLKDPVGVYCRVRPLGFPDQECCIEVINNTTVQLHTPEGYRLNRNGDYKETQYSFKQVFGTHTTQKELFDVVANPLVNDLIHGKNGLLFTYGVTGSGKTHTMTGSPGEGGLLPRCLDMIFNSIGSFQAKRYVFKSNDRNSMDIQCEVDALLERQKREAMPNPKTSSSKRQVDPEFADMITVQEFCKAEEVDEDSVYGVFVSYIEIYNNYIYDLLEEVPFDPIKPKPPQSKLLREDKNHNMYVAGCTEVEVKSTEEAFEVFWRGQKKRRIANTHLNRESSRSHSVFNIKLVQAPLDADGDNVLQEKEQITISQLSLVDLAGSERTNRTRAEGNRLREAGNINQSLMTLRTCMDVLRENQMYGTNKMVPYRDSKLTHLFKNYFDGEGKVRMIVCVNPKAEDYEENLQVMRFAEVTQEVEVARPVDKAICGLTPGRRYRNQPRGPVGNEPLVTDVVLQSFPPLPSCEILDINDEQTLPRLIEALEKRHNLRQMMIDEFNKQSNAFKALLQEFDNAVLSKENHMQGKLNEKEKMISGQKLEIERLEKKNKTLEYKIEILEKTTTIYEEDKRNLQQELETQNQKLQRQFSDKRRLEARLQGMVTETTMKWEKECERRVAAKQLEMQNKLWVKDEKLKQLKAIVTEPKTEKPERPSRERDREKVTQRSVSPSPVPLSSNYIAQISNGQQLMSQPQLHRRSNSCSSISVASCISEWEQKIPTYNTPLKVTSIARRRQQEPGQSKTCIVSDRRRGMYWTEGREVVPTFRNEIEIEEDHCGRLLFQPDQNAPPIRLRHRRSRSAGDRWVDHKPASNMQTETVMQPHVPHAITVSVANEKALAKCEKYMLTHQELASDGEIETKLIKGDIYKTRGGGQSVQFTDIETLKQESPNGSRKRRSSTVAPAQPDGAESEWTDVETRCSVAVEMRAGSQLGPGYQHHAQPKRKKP

[2] = system: HeLa; test: Antimitotic activity in human HeLa cells assessed as cell cycle arrest after 24 hrs using DAPI staining by fluorescent microscopic analysis; format: functional
Procedure, shortened: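 HeLa seeded 10⁵ cells/well on glass chamber slides, 6 h at 37 °C/5% CO₂, then fresh medium with inhibitor (DMSO final 0.4% v/v) for 24 h. Fixed in 3% paraformaldehyde then −20 °C methanol; anti-α-tubulin (DM1A) and anti-phospho-histone H3 Ser10 immunostaining, DAPI counterstain. ≥500 cells per concentration visually scored mitotic/interphase/other; MI50 from dose-response curves, triplicate data points.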

[3] = biological target: T2, Kinesin-like protein KIF22 (Homo sapiens) (UniProt Q14807); test: Inhibition of Kid ATPase activity at 20 uM
T2 sequence (whole entry): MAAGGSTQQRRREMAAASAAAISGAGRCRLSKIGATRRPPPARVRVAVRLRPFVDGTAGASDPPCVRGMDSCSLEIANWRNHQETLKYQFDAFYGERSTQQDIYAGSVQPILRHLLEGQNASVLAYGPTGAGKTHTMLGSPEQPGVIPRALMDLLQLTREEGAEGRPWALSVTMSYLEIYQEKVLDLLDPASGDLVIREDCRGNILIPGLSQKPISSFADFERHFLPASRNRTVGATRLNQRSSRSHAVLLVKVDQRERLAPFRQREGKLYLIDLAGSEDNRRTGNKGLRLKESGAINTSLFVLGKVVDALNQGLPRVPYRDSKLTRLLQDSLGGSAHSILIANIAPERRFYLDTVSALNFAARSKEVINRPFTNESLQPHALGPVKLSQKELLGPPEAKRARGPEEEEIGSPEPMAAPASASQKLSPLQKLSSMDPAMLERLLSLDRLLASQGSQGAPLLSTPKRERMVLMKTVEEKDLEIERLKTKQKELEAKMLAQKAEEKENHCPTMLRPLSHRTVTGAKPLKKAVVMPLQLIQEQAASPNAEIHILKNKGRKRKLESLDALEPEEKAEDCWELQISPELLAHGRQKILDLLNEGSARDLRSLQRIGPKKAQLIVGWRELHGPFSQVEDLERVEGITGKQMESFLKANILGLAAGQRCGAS

[4] = biological target: T3, Chromosome-associated kinesin KIF4A (Homo sapiens) (UniProt O95239); test: Inhibition of KIF-4 ATPase activity at 20 uM
T3 sequence (whole entry): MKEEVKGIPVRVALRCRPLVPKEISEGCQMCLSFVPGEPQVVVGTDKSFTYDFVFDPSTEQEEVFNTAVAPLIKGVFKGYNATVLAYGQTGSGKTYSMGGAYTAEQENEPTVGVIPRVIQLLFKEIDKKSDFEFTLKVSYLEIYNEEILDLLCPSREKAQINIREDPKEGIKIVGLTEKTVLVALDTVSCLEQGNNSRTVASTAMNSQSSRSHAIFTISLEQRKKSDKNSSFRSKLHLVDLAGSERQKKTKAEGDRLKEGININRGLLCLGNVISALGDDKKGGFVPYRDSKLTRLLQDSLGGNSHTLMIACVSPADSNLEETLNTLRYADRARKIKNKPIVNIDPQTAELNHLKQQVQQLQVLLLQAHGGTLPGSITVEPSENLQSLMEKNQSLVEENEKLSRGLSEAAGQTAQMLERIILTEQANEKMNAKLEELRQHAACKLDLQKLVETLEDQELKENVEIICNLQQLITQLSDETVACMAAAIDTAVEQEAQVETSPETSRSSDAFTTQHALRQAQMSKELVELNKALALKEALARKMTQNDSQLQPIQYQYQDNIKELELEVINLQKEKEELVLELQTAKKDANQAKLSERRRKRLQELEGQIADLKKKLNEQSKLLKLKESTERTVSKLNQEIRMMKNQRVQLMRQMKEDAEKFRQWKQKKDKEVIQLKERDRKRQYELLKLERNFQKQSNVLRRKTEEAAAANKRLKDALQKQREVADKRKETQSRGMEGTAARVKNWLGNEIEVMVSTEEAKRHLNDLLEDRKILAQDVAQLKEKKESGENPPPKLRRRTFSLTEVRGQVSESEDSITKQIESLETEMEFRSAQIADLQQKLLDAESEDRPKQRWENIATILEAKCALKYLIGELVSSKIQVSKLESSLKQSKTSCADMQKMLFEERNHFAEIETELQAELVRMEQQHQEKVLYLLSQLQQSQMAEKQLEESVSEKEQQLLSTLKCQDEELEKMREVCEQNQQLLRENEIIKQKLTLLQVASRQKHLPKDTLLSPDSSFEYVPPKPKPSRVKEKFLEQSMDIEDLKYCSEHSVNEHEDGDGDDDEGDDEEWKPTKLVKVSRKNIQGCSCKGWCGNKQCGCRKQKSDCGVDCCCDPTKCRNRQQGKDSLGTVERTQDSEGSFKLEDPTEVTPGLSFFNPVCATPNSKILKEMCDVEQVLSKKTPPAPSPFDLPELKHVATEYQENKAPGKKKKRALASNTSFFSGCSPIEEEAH

SMILES | inhibition [1] | MI50 [2] [µM] | inhibition [3] | inhibition [4]
O=C1CCc2c(ccc3c2[nH]c2cc(C(F)(F)F)ccc23)N1 | inactive | 1.1 | inactive | inactive
NC(=O)Nc1ccc2c(c1)[nH]c1cc(C(F)(F)F)ccc12 | inactive | 1.3 | inactive | inactive
O=C1CCc2cc3c(cc2N1)[nH]c1cc(C(F)(F)F)ccc13 | inactive | 0.13 | inactive | inactive
